This note sets out measurements from ChEMBL document CHEMBL1275383, “Synthesis and antioxidant properties of pulvinic acids analogues” (Bioorg Med Chem, 2010).

Activity calls are given as the source filed them. No cut-off for these calls is given here.

Format in all cases: functional
Assay [1] in a line: Antioxidant activity assessed as protection against 340 Gy gamma-radiation-induced thymidine degradation in 12.5 mM phosphate buffer at 50 uM by competitive immuno-enzymatic assay. Summed up:
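Thymidine at 15 µM with compound at 50 µM, 12.5 mM phosphate buffer, given 340 Gy from a 137Cs source. Remaining intact thymidine measured by competitive immunoassay with anti-thymidine monoclonal antibody; duplicate, averaged.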

Assay [2] can be described thus: Antioxidant activity assessed as protection against UV/H2O2-induced thymidine degradation in 12.5 mM phosphate buffer at 100 uM by competitive immuno-enzymatic assay. The essentials: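 Thymidine at 70 µM with compound at 100 µM and H2O2 at 5 mM in 12.5 mM phosphate buffer, irradiated at 254 nm, 1.75 J cm-2. Intact thymidine quantified by competitive anti-thymidine monoclonal antibody immunoassay; duplicate, averaged.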

The nature of assay [3]: Antioxidant activity against ABTS radical assessed as Trolox equivalent.
The nature of assay [4]: Antioxidant activity assessed as protection against Fenton oxidation-induced thymidine degradation in 11.4 mM phosphate buffer at 100 uM by competitive immuno-enzymatic assay.
Assay [5] deals with Radical scavenging activity. Kind of assay: Antioxidant activity assessed as DPPH free radical scavenging activity by measuring [DPPH]/antioxidant EC50 ratio measured every 5 mins for 1 hr. Summed up: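 DPPH (200 µM ethanol stock, 100 µM final) mixed 1:1 with compound in ethanol, 10 concentrations (0–1 10^-3 M), duplicate. Read at 515 nm every 5 min for 1 h; % remaining DPPH at steady state plotted against antioxidant/DPPH molar ratio to give EC50. Reported as antiradical power; no value if steady state not reached within 1 h.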

Assay [6] in a line: Antioxidant activity assessed as beta-carotene bleaching activity at 116 uM after 4 hrs by spectrophotometry relative to contro. The essentials: (§1)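 Emulsion of β-carotene, linoleic acid and Tween 40 in oxygen-saturated water added to compound in ethanol (24 or 116 µM). Incubated at 50 °C, absorbance at 470 nm read at zero and followed over 4 h. % protection = [1 − (A0 − At)/(Ac0 − Act)] × 100 versus no-compound control; triplicate, averaged.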

Assay [7] in a line: Antioxidant activity assessed as beta-carotene bleaching activity at 24 uM after 4 hrs by spectrophotometry relative to control. The essentials: as §1

Regarding `COC(=O)[C@H](O)[C@H]1OC(=O)C(C(C)=O)=C1O`, the Activity in assay [1] was found to be 5.6%; in assay [2] it was 7.4%; in assay [3], 82.7 mM; in assay [4], 0%.

On to `COC(=O)/C=C1\OC(=O)C(c2ccc(Br)cc2)=C1O`, for which the Activity in assay [1] was found to be 51.7%; in assay [2], 41.2%; in assay [3], 17.7 mM; in assay [4], 27.1%. In addition, the Ratio in assay [5] was 1.17.

Take `COC(=O)[C@H](O)[C@H]1OC(=O)C(c2ccc(C)cc2)=C1O`: the Activity turned out to be 42.7% in assay [1], 43.8% in assay [2], 1.54 mM in assay [3] and 7% in assay [4]. Moreover, the Ratio in assay [5] amounted to 3.27.

In the case of `O=C1O[C@H]([C@@H](O)CO)C(O)=C1O`, the outcome in assay [6] and in assay [7] was inactive. In addition, the Activity in assay [3] is 0.64 mM. The Ratio in assay [5] amounted to 4.56.

Regarding `COC(=O)/C(=C1/OC(=O)C(c2ccc(OC)cc2)=C1O)c1ccc(Cl)cc1`, the Activity came to 22.6% in assay [1], 45% in assay [2], 3.97 mM in assay [3] and 41.7% in assay [4]. The Ratio in assay [5] is 3.37.

Regarding `COC(=O)[C@H](O)[C@H]1OC(=O)C(c2ccc(F)cc2)=C1O`, the Activity is 39% in assay [1], 55.3% in assay [2], 2.94 mM in assay [3] and 55.2% in assay [4]. Moreover, in assay [5], the Ratio came to 4.2.

In the case of `COC(=O)/C(=C1/OC(=O)C(c2ccc(OC)cc2)=C1O)c1ccoc1`, the Activity in assay [1] is 77%; in assay [2], 36%; in assay [3], 1.06 mM; in assay [4], 13.8%. Further, the Ratio in assay [5] is 3.35.

`COC(=O)/C=C1\OC(=O)C(c2ccc(OC)cc2)=C1O`: the Activity in assay [6] is over 44%; in assay [1], 73.8%; in assay [2], 30.7%; in assay [3], 1.31 mM; in assay [4], 32%. In assay [5], the Ratio amounted to 3.6.

Consider `COC(=O)/C=C1\OC(=O)C(c2ccc(O)cc2)=C1O`, for which the Activity in assay [1] was 57.2%; in assay [2] it was 32.6%; in assay [3], 0.48 mM; in assay [4] it was 82.7%. Moreover, in assay [5], the Ratio was 2.85.

As for `Cc1c(C)c2c(c(C)c1O)CCC(C)(C(=O)O)O2` (stereo not given), the Activity in assay [1] is 5.2%; in assay [2], 4.4%; in assay [4] it was 11.7%.

For `COC(=O)/C=C1\OC(=O)C(c2ccc(C)cc2)=C1O`, the Activity amounted to 30% in assay [1], 52.7% in assay [2], 6.51 mM in assay [3] and 14.1% in assay [4]. In addition, the Ratio in assay [5] came to 2.56.

Consider `O=C(O)c1cc(O)c(O)c(O)c1`, for which, in assay [3], the Activity came out at 1.36 mM. Besides, the Ratio in assay [5] is 11.7.

With `COC(=O)[C@H](O)[C@H]1OC(=O)C(c2ccccc2)=C1O`, the Activity in assay [6] is over 44%; in assay [1] it was 62%; in assay [2], 33.2%; in assay [3] it was 1.94 mM; in assay [4], 31%. Also, the Ratio in assay [5] was 3.57.

In the case of `COC(=O)[C@H](O)[C@H]1OC(=O)C(c2cccs2)=C1O`, the values for the Activity in assay [1], in assay [2] and in assay [4] were 40.3%, 16.1% and 0%, respectively. Further, the Ratio in assay [5] amounted to 2.25.

In the case of `COC(=O)/C(=C1/OC(=O)C(c2ccc(OC)cc2)=C1O)c1ccco1`, the Activity amounted to 62% in assay [1], 28.7% in assay [2], 1.16 mM in assay [3] and 0% in assay [4]. Also, in assay [5], the Ratio worked out at 3.42.

With `COC(=O)/C(=C1/OC(=O)C(c2ccc(OC)cc2)=C1O)c1cccc(C(F)(F)F)c1`, the Activity was 46.3% in assay [1], 35.8% in assay [2], 2.75 mM in assay [3] and 33.9% in assay [4]. For the same molecule, in assay [5], the Ratio stood at 4.08.

In the case of `COC(=O)/C=C1\OC(=O)C(c2ccc([N+](=O)[O-])cc2)=C1O`, the Activity was 58.5% in assay [1], 31.5% in assay [2], 18.7 mM in assay [3] and 40.7% in assay [4].

As to `COC(=O)/C=C1\OC(=O)C(C(=O)OCc2ccccc2)=C1O`, the Activity in assay [1] worked out at 23.1%; in assay [2], 13.9%; in assay [3], 18.5 mM; in assay [4], 0.3%. Also, the Ratio in assay [5] came out at 0.93.

In the case of `COC(=O)[C@H](O)[C@H]1OC(=O)C(c2ccc(Br)cc2)=C1O`, the Activity amounted to 60.2% in assay [1], 37.3% in assay [2], 4.91 mM in assay [3] and 37.6% in assay [4]. The Ratio in assay [5] was found to be 2.81.

For the molecule `COC(=O)/C(=C1/OC(=O)C(c2ccc(OC)cc2)=C1O)c1ccccc1C(F)(F)F`, the result in assay [6] was Active. Besides, the Activity in assay [1] is 17.6%; in assay [2], 46.1%; in assay [3], 12.1 mM; in assay [4] it was 14.8%.

Turning to `COC(=O)[C@H](O)[C@H]1OC(=O)C(c2ccc(O)cc2)=C1O`, the Activity in assay [1] came to 63.7%; in assay [2], 29.4%; in assay [3] it was 0.6 mM; in assay [4], 93.4%. In assay [5], the Ratio is 3.

In the case of `COC(=O)/C(=C1/OC(=O)C(c2ccc(OC)cc2)=C1O)c1ccc(C(C)=O)cc1`, the result in assay [6] and in assay [7] was Active. Further, the Activity in assay [1] stood at 34.3%; in assay [2] it was 41.1%; in assay [3], 6.18 mM; in assay [4] it was 41.1%. The Ratio in assay [5] is 3.27.

With `COC(=O)[C@H](O)[C@H]1OC(=O)C(c2ccc(OCc3ccccc3)cc2)=C1O`, the Activity in assay [1] is 37.4%; in assay [2], 51%; in assay [3], 2.16 mM; in assay [4], 21.1%. Also, the Ratio in assay [5] was determined as 3.12.

`COC(=O)[C@H](O)[C@H]1OC(=O)C(C(=O)OCc2ccccc2)=C1O`: the Activity in assay [1] turned out to be 47.9%; in assay [2] it was 16.8%; in assay [3] it was 43.3 mM; in assay [4], 2.6%.

With `COC(=O)/C(=C1/OC(=O)C(c2ccc(OC)cc2)=C1O)c1ccccc1`, the Activity turned out to be 46.4% in assay [1], 42.9% in assay [2], 1.67 mM in assay [3] and 58% in assay [4]. Moreover, the Ratio in assay [5] amounted to 3.2.

Regarding `COC(=O)/C(=C1/OC(=O)C(c2ccc(OC)cc2)=C1O)c1cccc(O)c1`, the Activity came to 34.2% in assay [1], 50% in assay [2], 1.56 mM in assay [3] and 91.6% in assay [4]. Further, the Ratio in assay [5] turned out to be 3.68.

Consider `COC(=O)/C=C1\OC(=O)C(c2ccccc2)=C1O`, for which the Activity in assay [1] was determined as 69.4%; in assay [2] it was 37.7%; in assay [3] it was 46.2 mM; in assay [4], 45.8%. Also, the Ratio in assay [5] turned out to be 3.22.

For `COC(=O)/C=C1\OC(=O)C(c2cccs2)=C1O`, the values for the Activity in assay [1], in assay [2] and in assay [4] were 51.4%, 23.6% and 0%, respectively.

Take `COC(=O)/C=C1\OC(=O)C(c2ccc(F)cc2)=C1O`: the Activity in assay [1] was determined as 52.9%; in assay [2], 69.3%; in assay [4] it was 28.3%. Besides, the Ratio in assay [5] amounted to 1.97.

`COC(=O)[C@H](O)[C@H]1OC(=O)C(c2ccc([N+](=O)[O-])cc2)=C1O`: the Activity in assay [1] is 60.9%; in assay [2], 33.4%; in assay [3], 24.6 mM; in assay [4], 70.7%.

As for `COC(=O)/C(=C1/OC(=O)C(c2ccc(OC)cc2)=C1O)c1ccsc1`, the Activity in assay [1] was 76%; in assay [2] it was 34.8%; in assay [3], 2.69 mM; in assay [4], 45.2%. Also, in assay [5], the Ratio worked out at 2.97.

Consider `COC(=O)[C@H](O)[C@H]1OC(=O)C(c2ccc(OC)cc2)=C1O`, for which the Activity turned out to be 87.4% in assay [1], 24.9% in assay [2], 1.55 mM in assay [3] and 25.8% in assay [4]. Further, the Ratio in assay [5] worked out at 3.44.
